From ChEMBL document CHEMBL5712902, “Enhanced Anti-lymphoma Activity of CAR19-iNKT Cells Underpinned by Dual CD19 and CD1d Targeting” (Cancer Cell, 2018)
Calls of active or inactive are those of the source. The calls are words filed in the database; no cut-off is given here.

Assays:
U-266 [1] = assay: Upregulation of CD1D mRNA expression in human U-266 cells at 10^-6 M upto 96 hrs by RT-PCR analysis; format: functional, cell-based; settings: dose 1.0 10^-6M
Summary of the method: (§1)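 U266 cells were harvested in exponential growth and treated with 10^-6 M ATRA, 10^-6 M GSK343, or both, each diluted from a 1 mM 1000x PBS stock. Vehicle control was 0.01% DMSO. Incubation ran up to 96 hr, then CD1D mRNA was read by RT-PCR or CD1d protein by flow cytometry at set time points.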

U-266 [2] = assay: Upregulation of CD1D protein expression in human U-266 cells at 10^-6 M upto 96 hrs by flow cytometric analysis; format: functional, cell-based; settings: dose 1.0 10^-6M; summary of the method: as §1
CLL cell [3] = assay: Upregulation of CD1D mRNA expression in human CLL cells at 10^-6 M upto 96 hrs by RT-PCR analysis; format: functional, cell-based; settings: dose 1.0 10^-6M
Summary of the method: (§2)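 Primary CLL cells were treated with 10^-6 M ATRA, freshly prepared in DMSO, protected from light and diluted to a 1 mM 1000x stock in PBS. Vehicle control was 0.01% DMSO. Cells were incubated for up to 96 hr, then CD1d was read by RT-PCR for mRNA or flow cytometry for surface protein at set time points.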

U-266 [4] = assay: Upregulation of CD1D mRNA expression in human U-266 cells at 10^-6 M upto 96 hrs in presence of GSK343 by RT-PCR analysis; format: functional, cell-based; settings: dose 1.0 10^-6M; summary of the method: as §1
CLL cell [5] = assay: Upregulation of CD1D protein expression in human CLL cells at 10^-6 M upto 96 hrs by flow cytometric analysis; format: functional, cell-based; settings: dose 1.0 10^-6M; summary of the method: as §2
[6] = Cytotoxicity against human CLL cells assessed as reduction in cell viability at 10^-6 M after 48 to 96 hrs by tryphan blue assay; format: toxicity, cell-based; settings: 1 µM, time 48-96 hrs, dose 1 10^-6M
U-266 [7] = assay: Upregulation of CD1D protein expression in human U-266 cells at 10^-6 M upto 96 hrs in presence of GSK343 by flow cytometric analysis; format: functional, cell-based; settings: dose 1.0 10^-6M; summary of the method: as §1

SMILES	Activity (U-266 [1])	Activity (U-266 [2])	Activity (CLL cell [3])	Activity (U-266 [4])	Activity (CLL cell [5])	Activity [6]	Activity (U-266 [7])
CCCc1cc(C)[nH]c(=O)c1CNC(=O)c1cc(-c2ccnc(N3CCN(C)CC3)c2)cc2c1cnn2C(C)C	inactive	inactive	–	–	–	–	–
CC1=C(/C=C/C(C)=C/C=C/C(C)=C/C(=O)O)C(C)(C)CCC1 [TRETINOIN]	–	–	Active	Active	Active	Non-Toxic	Active
